Results on ten compounds are retold here after ChEMBL document CHEMBL4818990, “Insight into the binding mode of HIF-2 agonists through molecular dynamic simulations and biological validation” (Eur J Med Chem, 2021).

One series is filed under the species Homo sapiens. Nature of the series: Agonist activity at HIF-2 (unknown origin) expressed in bacterial expression system assessed as change in melting temperature at 10 uM measured by thermal shift assay. The note with it: filed as agonist. Put shortly: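 HIF-2–ARNT protein complex (1.5M as printed) with 10 μM compound from DMSO stock, final DMSO 0.1%, in 20 mM Tris pH 8.0, 400 mM NaCl. Read on qPCR instrument with thermal-shift dye. Tm from derivative curve; ΔTm = compound Tm minus blank Tm. Four parallel replicates per compound.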

Series [1] has as its system 786-0. Nature of the series: (§1) Agonist activity at HIF-2 in human 786-0-HRE-Luc cells assessed as increase in […] intensity measured after 24 hrs by luciferase reporter gene assay. Type of series: cell-based. The settings on record: filed as agonist. Put shortly: (§2)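 786-O cells stably transduced with lentiviral HRE-driven firefly luciferase (single clone), grown in RPMI-1640 + 10% FBS. Seeded, allowed to attach, then given compound in DMSO (2 and 20 μM, or a concentration series) for 24 h. Luminescence read with a firefly luciferase reagent; triplicate cultures, mean ± s.d.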
Background: A reporter such as luciferase makes a cellular process visible.

The test system of series [2] is 786-0. Nature of the series: Cytotoxicity against human 786-0-HRE-Luc cells assessed as inhibition of cell proliferation at 20 uM measured after 24 hrs by CCK8 assay. The note with it: 786-0, 24 h. Type of series: cell-based. Background: Tetrazolium assays rely on reduction of a dye to a coloured formazan, in cell work by metabolically active cells.
The nature of series [3]: as §1. The settings on record: 786-0, 24 h. Type of series: cell-based. Put shortly:
as §2

Series [4] relates to 786-0. Nature of the series: Agonist activity at HIF-2 in human 786-0-HRE-Luc cells assessed as increase in […] intensity at 20 uM measured after 24 hrs by luciferase reporter gene assay relative to control. Type of series: cell-based. The note with it: filed as agonist. In short, it runs like this: as §2
In series [5] the test system is 786-0. Nature of the series: Agonist activity at HIF-2 in human 786-0-HRE-Luc cells at 2 uM measured after 24 hrs by luciferase reporter gene assay. It counts as cell-based. The note with it: filed as agonist. Put shortly: as §2
The subject of series [6] is 786-0. Nature of the series: Agonist activity at HIF-2 in human 786-0-HRE-Luc cells assessed as increase in […] intensity at 6.6 to 20 uM measured after 24 hrs by luciferase reporter gene assay. Type of series: cell-based. The note with it: dose 6.6-20 µM. In short, it runs like this: as §2
Series [7] has as its system 786-0. Nature of the series: Agonist activity at HIF-2 in human 786-0-HRE-Luc cells assessed as increase in […] intensity at 2.2 uM measured after 24 hrs by luciferase reporter gene assay relative to control. The note with it: filed as agonist. It counts as cell-based. In short, it runs like this:
as §2

Series [8] relates to 786-0. Nature of the series: Cytotoxicity against human 786-0-HRE-Luc cells assessed as inhibition of cell proliferation at 1 uM measured after 24 hrs by CCK8 assay. Type of series: cell-based. The settings on record: 786-0, 24 h.

The structures appear in SMILES notation. Active and inactive are the calls of the source. The rule behind the calls is not given here.

With `O=S1(=O)N=C(Nc2ccccc2)c2ccccc21`, the ΔTm (in general, the change in melting temperature against a reference sample) in the series listed under Homo sapiens was determined as 2 °C. Moreover, the Activity result in the series with 786-0 [1] is “Dose-Dependent Effect”.

On to `O=S1(=O)N=C(Nc2cc(F)cc(F)c2)c2ccccc21`, for which the ΔTm in the series listed under Homo sapiens amounted to 2.05 °C. Further, in the series on 786-0 [1], the Activity entry was “Dose-Dependent Effect”.

With `CN(C1=NS(=O)(=O)c2ccccc21)c1cc(C(F)(F)F)cc(C(F)(F)F)c1`, the thermal shift (ΔTm) in the series filed under Homo sapiens was found to be 0.27 °C.

Turning to `O=C1N=C(Nc2cc(C(F)(F)F)cc(C(F)(F)F)c2)c2ccccc21`, the shift in melting temperature (ΔTm) in the series filed under Homo sapiens came out at 0.03 °C.

For `Cc1cc(C)cc(NC2=NS(=O)(=O)c3ccccc32)c1`, the thermal shift (ΔTm) in the series filed under Homo sapiens is 1.93 °C. The Activity result in the series with 786-0 [1] is “Dose-Dependent Effect”.

Consider `O=S1(=O)N=C(Oc2cc(C(F)(F)F)cc(C(F)(F)F)c2)c2ccccc21`, for which the thermal shift (ΔTm) in the series filed under Homo sapiens amounted to 0.06 °C.

In the case of `O=S1(=O)N=C(Nc2cc(Br)cc(Br)c2)c2ccccc21`, the ΔTm in the series filed under Homo sapiens is 2.52 °C. The Activity entry in the series with 786-0 [2] was “Non-Toxic”; in the series on 786-0 [1], “Dose-Dependent Effect”. In addition, the EC50 (as a rule, the concentration that produces a half-maximal response) in series [3] was determined as 1.68 µM. Moreover, the fold change (FC) in the series on 786-0 [4] came out at 1.63.

Consider `COc1cc(NC2=NS(=O)(=O)c3ccccc32)cc(OC)c1`, for which the ΔTm in the series listed under Homo sapiens is 1.89 °C. In the series on 786-0 [1], the Activity result was “Dose-Dependent Effect”.

Take `O=S1(=O)N=C(Nc2cc(Cl)cc(Cl)c2)c2ccccc21`: the thermal shift (ΔTm) in the series listed under Homo sapiens was found to be 2.08 °C. The Activity entry with 786-0 [1] is “Dose-Dependent Effect”.

As to `O=S1(=O)N=C(Nc2cc(C(F)(F)F)cc(C(F)(F)F)c2)c2ccccc21`, in the series listed under Homo sapiens, the ΔTm was found to be 2.23 °C. In the series on 786-0 [5], the outcome was Active. Further, the result with 786-0 [6] was inactive. Besides, the EC50 in [3] came to 0.44 µM. Moreover, in the series with 786-0 [7], the fold change (FC) is 1.41. Besides, the Activity entry in the series with 786-0 [8] is “Toxic”.
